Source: PubChem
The list is not random: actives were taken first. Their share in the collection is about 4.1%.
KCNQ1 pot: human KCNQ1 channel potentiation or activation; AID 2648; B-score at 10 µM; CHO-K1 KCNQ1, thallium flux FluxOR fluorescence; active compounds read high; hit rate 0.35% among 310,000;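 active = fluorescence ratio B-score, a plate-corrected score, at least three library SD, with initial intensity B-score within 5 SD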
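Material: CHO-K1 cells stably expressing KCNQ1. Medium: assay buffer for compound exposure, DMSO matched across wells. Reagent: K+/Tl+ depolarizing stimulus. Compound dosing: single-concentration screen. Times: 37 °C overnight plating, 90-min dark dye load, 20-min compound pretreatment. Technique: FluxOR Tl+ flux fluorescence.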
Cl transport mod: KCC2 (human) Cl- transport modulation; hit rate 2.2% among 190,000; Q9H2X9; KCC2 cells, thallium flux FluoZin-2 fluorescence; B-score of Tl+ flux slope (higher = more flux/activation; lower = inhibition) at 10 µM;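 active = thallium flux slope and its plate-corrected score both differing from the plate sample mean at a set confidence after two filtering rounds, in either direction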;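 note: slope of fluorescence scaled to starting intensity during 10 to 20 s after thallium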
KCNK3 inh: human KCNK3 channel inhibition, primary screen; O14649; CHO-KCNK3 thallium flux, FluxOR fluorescence; active compounds read low; B-score at 10 µM; hit rate 0.84% among 340,000;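 active = B-score under library mean minus 4 SD, starting fluorescence ratio at most library mean plus 5 SD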;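 note: more negative B-score means stronger inhibition of thallium flux through KCNK3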
hERG protect: compounds protecting human hERG from proarrhythmic drug block. Q12809. CHO-hERG, FluxOR thallium flux, dofetilide IC70 present. activation (rescue from dofetilide block), less the hit threshold, % at 10 µM. hit rate 0.51% among 310,000. AID 1511;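 active = activation above the mean of controls blocked by dofetilide plus 5 SD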;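 note: thallium influx through hERG after potassium depolarization seen as dye fluorescence rise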
KCNK9 inh: blocks the human KCNK9 two-pore domain potassium channel; Q9NPC2; HEK293 KCNK9, FluxOR thallium flux fluorescence; active compounds read low; B-score at 10 µM; hit rate 1.2% among 310,000; AID 488922;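 active = ratio B-score over 3 SD below the library mean, with starting fluorescence within 5 SD of its mean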;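 note: negative B-score means less thallium flux so channel inhibition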
KCNQ1 inh: human KCNQ1 channel inhibition; CHO-K1 KCNQ1, FluxOR thallium flux fluorescence; active compounds read high; B-score at 10 µM; hit rate 1.3% among 310,000;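 active = compounds whose thallium flux B-score, printed positive for inhibition, exceeds three library SD while starting fluorescence stays within three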;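 note: channel opened by potassium depolarization with thallium stimulus after 20 min compound exposure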
KCNQ1 inh valid: human KCNQ1 channel inhibition, validation assay; shares compounds with KCNQ1 inh; KCNQ1 cell line, FluxOR thallium flux fluorescence; inhibition, % at 10 µM; hit rate 93% among 1,600; AID 588353;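 active = primary screen active, with duplicate mean exceeding buffer control mean plus 3 SD of buffer wells, cut at about 28% in these data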
CHO Tl flux: counter-screen for KCNQ1 inhibitors: effect in parental CHO cells; shares compounds with KCNQ1 inh; parental CHO-K1, FluxOR thallium flux fluorescence ratio; active compounds read low; zero means no signal rise above baseline; fluorescence ratio (Tl flux) at 10 µM; hit rate 21% among 1,600; AID 588366;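 active = mean of duplicate thallium-flux fluorescence ratios in parental host cells more than 5 SD below the buffer control mean, cut at about 0.38 in these data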;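 note: ratio is peak minus minimum fluorescence divided by baseline fluorescence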
KCNQ1 ephys val: human KCNQ1 inhibition validated by electrophysiology; shares compounds with KCNQ1 inh; KCNQ1-CHO cells, automated patch clamp current; calls only at 10 µM; hit rate 20% among 490;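 active = KCNQ1 current drop exceeding 3 SD of negative control wells, seen in both duplicate runs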;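 note: steady state current during a 2 s step from -80 to +40 mV; negative values mean current inhibition and positive values mean potentiation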
KCNQ2 inh: selectivity of KCNQ1 inhibitors: inhibition of rat KCNQ2 channel; hit rate 71% among 1,600; inhibition, % at 10 µM; AID 651746; shares compounds with KCNQ1 inh; KCNQ2 cells, FluxOR thallium flux fluorescence;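 active = mean percent inhibition of the KCNQ2 thallium signal more than 5 SD above the buffer-only control wells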;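 note: KCNQ2 expressed in CHO cells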
KCNQ1-KCNE1 inh: human KCNQ1/KCNE1 inhibition in KCNQ1 specificity screen; hit rate 77% among 1,600; shares compounds with KCNQ1 inh; inhibition, % at 10 µM; KCNQ1/KCNE1 cells, FluxOR thallium flux fluorescence;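 active = mean percent inhibition of duplicate wells above the buffer-only control mean plus 3 SD of those controls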
Target sequence (P51787 whole entry, looked up): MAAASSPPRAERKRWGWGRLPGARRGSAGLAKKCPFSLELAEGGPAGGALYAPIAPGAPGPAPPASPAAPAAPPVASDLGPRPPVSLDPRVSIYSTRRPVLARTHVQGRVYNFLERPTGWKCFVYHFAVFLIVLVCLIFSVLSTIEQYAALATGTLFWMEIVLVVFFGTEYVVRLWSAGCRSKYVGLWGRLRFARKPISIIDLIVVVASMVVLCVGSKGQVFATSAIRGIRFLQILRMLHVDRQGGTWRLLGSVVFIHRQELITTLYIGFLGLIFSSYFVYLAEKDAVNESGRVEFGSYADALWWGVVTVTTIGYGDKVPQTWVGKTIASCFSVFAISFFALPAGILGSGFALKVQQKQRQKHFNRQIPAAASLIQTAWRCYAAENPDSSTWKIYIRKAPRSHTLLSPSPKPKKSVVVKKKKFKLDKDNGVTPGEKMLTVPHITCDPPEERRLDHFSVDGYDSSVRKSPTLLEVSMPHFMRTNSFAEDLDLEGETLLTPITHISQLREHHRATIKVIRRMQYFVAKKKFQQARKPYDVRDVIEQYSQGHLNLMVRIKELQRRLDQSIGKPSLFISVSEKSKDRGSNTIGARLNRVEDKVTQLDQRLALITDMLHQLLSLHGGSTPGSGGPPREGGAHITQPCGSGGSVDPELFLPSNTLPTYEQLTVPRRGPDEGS
Hits are given with their value; . = inactive; / = no result shown; + = active, no number.

SMILES	KCNQ1 pot	Cl transport mod	KCNK3 inh	hERG protect	KCNK9 inh	KCNQ1 inh	KCNQ1 inh valid	CHO Tl flux	KCNQ2 inh	KCNQ1-KCNE1 inh	others
CC(NC(=O)c1cc(COc2ccc3ncccc3c2)on1)c1ccc(F)cc1 (stereo not drawn)	.	.	.	.	.	10	108	.	92%	92%	KCNQ1 ephys val=+
CCNc1ccccc1C(=O)O	.	.	.	.	.	.	/	/	/	/
Oc1ccccc1N1CCN(c2ncnc3scc(-c4ccccc4)c23)CC1	.	/	.	.	-8	6	112	.	91%	156%	KCNQ1 ephys val=.
Cn1c(/C(C#N)=C/c2ccc(O)cc2)nc2ccccc21	.	.	.	.	.	.	/	/	/	/
O=C1CCCCC1C(Nc1ccc(Br)cc1)c1ccccc1 (stereo not drawn)	.	.	.	.	-6.6	8	126	.	89%	172%	KCNQ1 ephys val=+
Cc1ccc(Cl)cc1N1CCN(C(=O)c2cc3c(=O)[nH]c4ccccc4c3n2C)CC1	.	.	.	.	.	12	110	.	104%	.	KCNQ1 ephys val=.
O=C(c1cc(-c2cccs2)nn1-c1ccccc1)N1CCN(S(=O)(=O)c2ccccc2)CC1	.	/	.	.	.	7	59.5	.	91.3%	99.5%
Cn1ncc(Cl)c1C(=O)Nc1cccc(Cl)c1	.	.	.	.	.	.	/	/	/	/
CC(=O)c1ccc(NC(=O)Nc2cccc(Cl)c2)cc1	.	/	.	.	.	8	88.0	.	60.7%	.	KCNQ1 ephys val=.
O=C(COc1ccc(S(=O)(=O)N2CCCC2)cc1)Nc1ccc2c(c1)OCCO2	.	/	.	.	.	.	/	/	/	/
NC(=O)c1cc2ccc(O)cc2oc1=NCc1ccccc1	.	.	.	.	.	31	+	0.048	.	.
CCN1C(=O)CC(N2CCC(c3nc4ccccc4[nH]3)CC2)C1=O (stereo not drawn)	.	.	.	.	.	6	32	.	.	73%
CC(=O)C1=C(C)NC(SCC(=O)c2ccc(F)cc2)=C(C#N)C1c1ccco1 (stereo not drawn)	.	/	.	.	.	.	/	/	/	/
O=C(NCc1ccccc1Cl)c1cccc(OC2CCN(C(=O)C3CC3)CC2)c1	.	/	.	.	.	.	/	/	/	/
CSc1cccc(CN2CCCC(CO)(Cc3cccc(Cl)c3)C2)c1 (stereo not drawn)	.	.	.	.	.	7	56	.	101%	86%
CCn1c(/N=C/c2ccc(OC)cc2O)nc2ccccc21	.	/	.	.	.	.	/	/	/	/
CCOc1cc(NC(=O)C2CC2)c(OCC)cc1NC(=O)c1cc(OC)c(OC)c(OC)c1	.	/	.	.	.	.	/	/	/	/
Cc1occc1-c1nnc(SCC(=O)N2CCOCC2)n1CCc1ccccc1	.	.	.	.	.	6	36	.	.	45%
O=C1[C@@H]2C(c3cccnc3)=NO[C@@H]2C(=O)N1c1ccc2ccccc2c1	.	.	.	.	.	.	/	/	/	/
CCn1c(-c2cc(-c3cccc(OC)c3)nc3ccccc23)n[nH]c1=S	.	2.71	.	.	.	6	80.5	.	.	95.0%
NCCC(=O)N1c2ccccc2Sc2ccc(Cl)cc21	.	/	.	.	.	7	72	.	.	62%
COc1ccc(CC(=O)OCc2nnc(C3COc4ccccc4O3)o2)cc1OC (stereo not drawn)	.	.	.	.	.	.	/	/	/	/
CCOC(=O)c1c(S(=O)(=O)NCCc2cccs2)c(C)n(C)c1C	.	/	.	.	.	.	/	/	/	/
Cc1cccc(-n2cc(CN3CCCN(C=O)CC3)c(-c3cccc(F)c3)n2)c1	.	.	.	.	.	.	/	/	/	/
CCc1nnc(NC(=O)CSc2ncnc3scc(-c4ccc(C)cc4)c23)s1	.	.	.	.	.	.	/	/	/	/
SMILES	KCNQ1 pot	Cl transport mod	KCNK3 inh	hERG protect	KCNK9 inh	KCNQ1 inh	KCNQ1 inh valid	CHO Tl flux	KCNQ2 inh	KCNQ1-KCNE1 inh	others
Cc1ccc(C(=O)N2CCC(C)CC2)cc1C	.	/	.	.	.	.	/	/	/	/
Oc1ccc(NC(=S)N=Nc2c(O)[nH]c3ccc(Br)cc23)cc1	.	/	.	.	.	7	108	.	75%	158%	KCNQ1 ephys val=.
CCN(CC)c1nc(-c2ccccc2)ncc1S(=O)(=O)c1ccc(C)cc1	.	.	.	.	.	6	84	.	80%	130%
O=C(NC(=S)Nc1ccccc1N1CCN(C(=O)c2ccccc2)CC1)c1ccccc1F	.	/	.	.	.	10	84	.	110%	112%
Cc1csc2c(N3CCN(C(=S)Nc4ccc(F)cc4F)CC3)ncnc12	.	.	.	.	.	.	/	/	/	/
CCCCCCCN1C2=NCCCN2c2ccccc21	.	.	.	.	.	7	50	.	.	55%
Cc1ccc(-c2nnc(N3CCC(C)CC3)c3ccccc23)cc1C	.	.	.	.	.	12	164	0.31	114%	+
O=C(c1cccc(S(=O)(=O)N2CCN(c3ccc(F)cc3)CC2)c1)N1CCCC(C(F)(F)F)C1 (stereo not drawn)	.	/	.	.	.	6	94	.	89%	64%	KCNQ1 ephys val=.
CC12CCC(C(=NO)C1=O)C2(C)C (stereo not drawn)	/	/	.	/	/	/	/	/	/	/
S=C(NCc1ccc(Cl)cc1)Nc1ccncc1	.	/	.	.	.	11	144	.	98%	136%	KCNQ1 ephys val=+
CCOC(=O)c1cc(NC(=O)Nc2ccccc2Cl)c(C)nc1C	.	.	.	.	.	.	/	/	/	/
Fc1ccc2[nH]c3c(c2c1)CN(C(=S)NCc1ccccc1)CC3	.	.	.	.	.	7	100	.	102%	88%	KCNQ1 ephys val=.
COc1ccc(NC(=O)c2cc(-c3cc(C)cc(C)c3O)n[nH]2)cc1Cl	.	.	-9.16	.	.	8	168.5	0.272	114.0%	+
CCCCNc1c2c3c(cccc3n(C)c1=O)C(=O)c1ccccc1-2	.	.	.	.	.	29	+	0.013	.	.
CC1CC1C(=O)OCc1cc(=O)n2cc(Br)ccc2n1 (stereo not drawn)	.	.	.	.	.	.	/	/	/	/
COc1cc(/C=C/c2nnc3c4ccccc4ncn23)cc(OC)c1OC	.	.	.	.	.	6	44	.	60%	34%
Cn1c(=O)c(NCCc2ccccc2)c2c3c(cccc31)C(=O)c1ccccc1-2	.	.	.	.	.	29	+	0.004	.	.
